Measured values taken from ChEMBL document CHEMBL2062386, “Discovery of LFF571: an investigational agent for Clostridium difficile infection” (J Med Chem, 2012).
pKd: −log10 of the molar value. Converted amounts (≈) assume the structure as drawn. The source made the active and inactive calls. The calls are words filed in the database; no cut-off is given here.

Key:
Enterococcus faecalis [1] = assay: Antibacterial activity against Enterococcus faecalis ATCC 29212 by broth microdilution method; assay type: functional
Method in brief: (§1)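 Broth microdilution MICs were run per CLSI M07-A8 (2009). The strain panel included C. difficile ATCC 43255, E. faecalis ATCC 29212 and S. pyogenes ATCC BAA-595.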

Escherichia coli = assay: Inhibition of protein synthesis in Escherichia coli S30 extract at 2 uM after 75 mins by luciferase based luminescence assay relative to GE2270A; assay type: functional
Staphylococcus aureus [2] = assay: Antibacterial activity against Staphylococcus aureus ATCC 49951 infected in CD1 mouse assessed as mouse survival up to 5 days; assay type: functional; settings: ATCC 49951, 120 h
Method in brief: (§2)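 Female CD1 mice (21–25 g) were infected ip with 1 × 10^8 CFU/mouse, 10–100× the minimal lethal dose. E. faecalis NB04025 was given in 50% rat fecal extract and S. aureus ATCC 49951 in 0.9% NaCl. Compound was given by iv tail-vein bolus at 1 and 5 h post-inoculation, at several dose levels (6 mice/group). ED50 with 95% CI was derived by probit analysis of day-5 survival.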

Streptococcus pyogenes = assay: Antibacterial activity against Streptococcus pyogenes ATCC BAA-595 by broth microdilution method; assay type: functional; method in brief: as §1
Staphylococcus aureus [3] = assay: Antibacterial activity against Staphylococcus aureus A4.018 by broth microdilution method; assay type: functional
[4] = Antibacterial activity against Clostridium difficile ATCC 43255 by broth microdilution method; assay type: functional; settings: Clostridioides difficile; method in brief: as §1
Enterococcus faecium = assay: Antibacterial activity against Enterococcus faecium 7130724 by broth microdilution method; assay type: functional
Enterococcus faecalis [5] = assay: Antibacterial activity against Enterococcus faecalis NB04025 infected in CD1 mouse assessed as mouse survival up to 5 days; assay type: functional; settings: NB04025, 120 h; method in brief: as §2
[6] = Binding affinity to Escherichia coli GDPNP-labelled EF-Tu by surface plasmon resonance analysis
[7] = Antibacterial activity against Clostridium difficile ATCC 43255 infected in golden syrian hamster assessed as survival rate at 20 mg/kg, po qd administered days 1 to 5 measured on days 6 to 21; assay type: functional; settings: Clostridioides difficile
Method in brief: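 Golden Syrian hamsters got clindamycin 10 mg/kg sc on day −1. On day 0 they were gavaged with ~7.5 × 10^6 CFU C. difficile ATCC 43255 (0.75 mL). From 24 h post-infection they were dosed orally once daily for up to 5 days (8/dose), in a NaOH/PEG-400/2.5% Cremophor EL solution diluted in pH 7.4 PBS. Vehicle controls were included, and animals were observed twice daily through day 21.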

[8] = test system: Clostridium difficile ATCC 43255; assay: Antibacterial activity against Clostridium difficile ATCC 43255 infected in golden syrian hamster assessed as decrease in toxin level in cecum after 21 days by ELISA; assay type: functional; settings: Caecum
Method in brief: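 In the clindamycin-pretreated, C. difficile-infected hamster model, oral compound was given once daily on days 1–5. Surviving animals were euthanized at study end (day 21). Cecal homogenates were assayed for C. difficile toxins A and B by Tox A/B II ELISA per kit directions.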

SMILES	MIC (Enterococcus faecalis [1]) [µg/mL]	inhibition at 2 µM (Escherichia coli) [%]	ED50 (Staphylococcus aureus [2]) [mg/kg]	MIC (Streptococcus pyogenes) [µg/mL]	MIC (Staphylococcus aureus [3]) [µg/mL]	MIC [4] [µg/mL]	MIC (Enterococcus faecium) [µg/mL]	ED50 (Enterococcus faecalis [5]) [mg/kg]	pKd [6]	survival at 20 mg/kg [7] [%]	Activity [8]
CNC(=O)C[C@@H]1NC(=O)c2csc(n2)-c2ccc(-c3nc(N(CCCC(=O)O)C(=O)O[C@H]4CC[C@H](C(=O)O)CC4)cs3)nc2-c2csc(n2)-c2csc(n2)[C@H]([C@@H](O)c2ccccc2)NC(=O)CNC(=O)c2nc(sc2COC)[C@H](C(C)C)NC(=O)c2nc1sc2C	< 0.06	67	2.6	1 (≈ 0.739 µM)	0.25 (≈ 0.185 µM)	0.06 (≈ 0.0444 µM)	0.06 (≈ 0.0444 µM)	2.2			
CNC(=O)C[C@@H]1NC(=O)c2csc(n2)-c2ccc(-c3nc(N(CCCCCC(=O)O)C(=O)O[C@H]4CC[C@H](C(=O)O)CC4)cs3)nc2-c2csc(n2)-c2csc(n2)[C@H]([C@@H](O)c2ccccc2)NC(=O)CNC(=O)c2nc(sc2COC)[C@H](C(C)C)NC(=O)c2nc1sc2C	< 0.06	67	9.6	1 (≈ 0.724 µM)	0.125 (≈ 0.0905 µM)	0.06 (≈ 0.0435 µM)	< 0.06	0.8	8.22		
CNC(=O)C[C@@H]1NC(=O)c2csc(n2)-c2ccc(-c3nc(N(CCCCC(=O)O)C(=O)N[C@H]4CC[C@H](C(=O)O)CC4)cs3)nc2-c2csc(n2)-c2csc(n2)[C@H]([C@@H](O)c2ccccc2)NC(=O)CNC(=O)c2nc(sc2COC)[C@H](C(C)C)NC(=O)c2nc1sc2C	16 (≈ 11.7 µM)	30		32 (≈ 23.4 µM)	16 (≈ 11.7 µM)	1 (≈ 0.732 µM)	> 32				
CNC(=O)C[C@@H]1NC(=O)c2csc(n2)-c2ccc(-c3nc(N(CCCCC(=O)O)C(=O)OC4CC(C(=O)O)C4)cs3)nc2-c2csc(n2)-c2csc(n2)[C@H]([C@@H](O)c2ccccc2)NC(=O)CNC(=O)c2nc(sc2COC)[C@H](C(C)C)NC(=O)c2nc1sc2C (some centres undefined)	0.25 (≈ 0.187 µM)	67		2 (≈ 1.49 µM)	0.5 (≈ 0.374 µM)	0.03 (≈ 0.0224 µM)	0.25 (≈ 0.187 µM)				
CN[C@H](CC(C)C)C(=O)N[C@H]1C(=O)N[C@@H](CC(N)=O)C(=O)N[C@H]2C(=O)N[C@H]3C(=O)N[C@H](C(=O)N[C@H](C(=O)O)c4cc(O)cc(O)c4-c4cc3ccc4O)[C@H](O)c3ccc(c(Cl)c3)Oc3cc2cc(c3O[C@@H]2O[C@H](CO)[C@@H](O)[C@H](O)[C@H]2O[C@H]2C[C@](C)(N)[C@H](O)[C@H](C)O2)Oc2ccc(cc2Cl)[C@H]1O [VANCOMYCIN]										25	Active
CNC(=O)C[C@@H]1NC(=O)c2csc(n2)-c2ccc(-c3nc(N(CCCCC(=O)O)C(=O)OCC4CC4C(=O)O)cs3)nc2-c2csc(n2)-c2csc(n2)[C@H]([C@@H](O)c2ccccc2)NC(=O)CNC(=O)c2nc(sc2COC)[C@H](C(C)C)NC(=O)c2nc1sc2C (some centres undefined)	0.125 (≈ 0.0934 µM)	67		2 (≈ 1.49 µM)	0.25 (≈ 0.187 µM)	0.03 (≈ 0.0224 µM)	0.5 (≈ 0.374 µM)				
CNC(=O)C[C@@H]1NC(=O)c2csc(n2)-c2ccc(-c3nc(N(CCCCC(=O)O)C(=O)NCCCC(=O)O)cs3)nc2-c2csc(n2)-c2csc(n2)[C@H]([C@@H](O)c2ccccc2)NC(=O)CNC(=O)c2nc(sc2COC)[C@H](C(C)C)NC(=O)c2nc1sc2C	> 32	30		> 32	32 (≈ 24.1 µM)	4 (≈ 3.02 µM)	> 32				
CNC(=O)C[C@@H]1NC(=O)c2csc(n2)-c2ccc(-c3nc(N(CCCC(=O)O)C(=O)CCCC(=O)O)cs3)nc2-c2csc(n2)-c2csc(n2)[C@H]([C@@H](O)c2ccccc2)NC(=O)CNC(=O)c2nc(sc2COC)[C@H](C(C)C)NC(=O)c2nc1sc2C	> 32	30		> 32	> 32	> 4	> 32				
CNC(=O)C[C@@H]1NC(=O)c2csc(n2)-c2ccc(-c3nc(N(CCCC(=O)O)C(=O)CCCCC(=O)O)cs3)nc2-c2csc(n2)-c2csc(n2)[C@H]([C@@H](O)c2ccccc2)NC(=O)CNC(=O)c2nc(sc2COC)[C@H](C(C)C)NC(=O)c2nc1sc2C	32 (≈ 24.4 µM)	30		> 32	16 (≈ 12.2 µM)	2 (≈ 1.53 µM)	32 (≈ 24.4 µM)				
CNC(=O)C[C@@H]1NC(=O)c2csc(n2)-c2ccc(-c3nc(N(CCCCC(=O)O)C(=O)N4CCC(C(=O)O)CC4)cs3)nc2-c2csc(n2)-c2csc(n2)[C@H]([C@@H](O)c2ccccc2)NC(=O)CNC(=O)c2nc(sc2COC)[C@H](C(C)C)NC(=O)c2nc1sc2C	> 32	30		> 32	> 32	> 4	> 32				
CNC(=O)C[C@@H]1NC(=O)c2csc(n2)-c2ccc(-c3nc(N(CCCCCCC(=O)O)C(=O)O[C@H]4CC[C@H](C(=O)O)CC4)cs3)nc2-c2csc(n2)-c2csc(n2)[C@H]([C@@H](O)c2ccccc2)NC(=O)CNC(=O)c2nc(sc2COC)[C@H](C(C)C)NC(=O)c2nc1sc2C	< 0.06	67	6.6	2 (≈ 1.43 µM)	0.25 (≈ 0.179 µM)	0.06 (≈ 0.043 µM)	0.125 (≈ 0.0896 µM)	1			
CNC(=O)C[C@@H]1NC(=O)c2csc(n2)-c2ccc(-c3nc(N(CCCCC(=O)O)C(=O)OCc4ccc(C(=O)O)cn4)cs3)nc2-c2csc(n2)-c2csc(n2)[C@H]([C@@H](O)c2ccccc2)NC(=O)CNC(=O)c2nc(sc2COC)[C@H](C(C)C)NC(=O)c2nc1sc2C	1 (≈ 0.727 µM)	67		4 (≈ 2.91 µM)	2 (≈ 1.45 µM)	0.125 (≈ 0.0909 µM)	1 (≈ 0.727 µM)				
CNC(=O)C[C@@H]1NC(=O)c2csc(n2)-c2ccc(-c3nc(N(CCCCC(=O)O)C(=O)[C@H]4CC[C@@H](C(=O)O)O4)cs3)nc2-c2csc(n2)-c2csc(n2)[C@H]([C@@H](O)c2ccccc2)NC(=O)CNC(=O)c2nc(sc2COC)[C@H](C(C)C)NC(=O)c2nc1sc2C	> 32	30		> 32	> 32	> 4	> 32				
CNC(=O)C[C@@H]1NC(=O)c2csc(n2)-c2ccc(-c3nc(N(CCCCC(CCC(=O)O)C(=O)O)C(=O)O[C@H]4CC[C@H](C(=O)O)CC4)cs3)nc2-c2csc(n2)-c2csc(n2)[C@H]([C@@H](O)c2ccccc2)NC(=O)CNC(=O)c2nc(sc2COC)[C@H](C(C)C)NC(=O)c2nc1sc2C (some centres undefined)	8 (≈ 5.51 µM)	50		8 (≈ 5.51 µM)	16 (≈ 11 µM)	0.25 (≈ 0.172 µM)	8 (≈ 5.51 µM)				
CNC(=O)C[C@@H]1NC(=O)c2csc(n2)-c2ccc(-c3nc(N(CCCCC(=O)O)C(=O)O[C@@H]4CC[C@@H](C(=O)O)C[C@H]4CCCCC(=O)O)cs3)nc2-c2csc(n2)-c2csc(n2)[C@H]([C@@H](O)c2ccccc2)NC(=O)CNC(=O)c2nc(sc2COC)[C@H](C(C)C)NC(=O)c2nc1sc2C	4 (≈ 2.73 µM)	50		4 (≈ 2.73 µM)	8 (≈ 5.45 µM)	0.25 (≈ 0.17 µM)	4 (≈ 2.73 µM)				
CNC(=O)C[C@@H]1NC(=O)c2csc(n2)-c2ccc(-c3nc(NC(=O)CC[C@H](CC(=O)O)C(=O)O)cs3)nc2-c2csc(n2)-c2csc(n2)[C@H]([C@@H](O)c2ccccc2)NC(=O)CNC(=O)c2nc(sc2COC)[C@H](C(C)C)NC(=O)c2nc1sc2C	4 (≈ 3.15 µM)	30		> 32	8 (≈ 6.31 µM)	4 (≈ 3.15 µM)	8 (≈ 6.31 µM)				
